According to the RNAGym collection of RNA variant scans (doi:10.1101/gad.245936.114):
This sample holds only a part of the variants without activity.

B1: tRNA (parent)
chain: CUCUCGGUAGCCAAGUUGGUUUAAGGCGCAAGACUUUAAUUUAUCACUACGAAAUCUUGAGAUCGGGCGUUCGACUCGCCCCCGGGAGAUUUUUUCCUCGAGCAA

Variants of: B1
Experiment: nonsense suppression (GFP-seq) (ratio to wild type); higher = more function; SUP4oc tRNA, yeast GFP reporter sort-seq
Summary of the method: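 Raffinose/galactose medium with 80 mg/L adenine was used to grow yeast carrying genome-integrated tRNA variants (~3% random-mutation library), RFP, and a galactose-driven GFP ochre reporter. Cells went into GFP/RFP bins, which were Illumina-sequenced, and variants with ≥100 reads and ≥30 cells were scored. Nonsense suppression (GFPSEQ) is the per-bin median GFP/RFP weighted by estimated cell share and expressed relative to the unmutated parent tRNA.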

Variant	nonsense suppression
A24C	1.13
A24U	0.487
A24G	0.188
A24C G28C	0.201
A24C G28A	0.952
U21G U22G	0.571
U21G U22C	1.09
U21G U63G	0.0367
U21G U63A	0.636
U21G C29U	0.809
U21G C75G	1.05
U21G C75A	1.06
U22C G25C	0.0473
A24U C72G	0.03
U21C U35A C64G G66C C72G	≤ 0.026
U21G G61A C64A C81A	≤ 0.026
U21C G25A G26A	≤ 0.026
A24U A30U	0.0403
A24U A30G	0.148
U22C G25C G32C A62C C64G	≤ 0.026
A24U G84A	0.0448
A24U G84C	0.107
A24C G25C A62U	≤ 0.026
A23G A31G	0.0446

Variant	nonsense suppression
U22C G26A U57G	≤ 0.026
U21G U76C	0.861
U21G A24U	0.0683
U21G A24C	0.493
A23C G88A	≤ 0.026
U21G U22G G28A	0.206
U21G A23C	≤ 0.026
U22C G73A C80U	0.0265
U21C C56G U70C C75G	≤ 0.026
A23G U70C	≤ 0.026
U21G G28A A31G	0.266
A23G C29U	0.142
A24U G78U	0.0565
A24C C72G	0.0618
A24C C72U	0.0288
U22G A87G	0.886
A23G A54U	0.0263
A24G U35G	≤ 0.026
U21C C29U G61U	0.518
A23G G59C C64G C77U G78A	≤ 0.026
A24G C79U	0.0352
U22G A31U U63C U71A	≤ 0.026
U22G G85U	0.796
A24C C83U	0.383

Variant	nonsense suppression
A23C A30U C34G U70C C72G	≤ 0.026
U22C	1
U22A	1.13
U22G	0.989
A24C G84A	0.478
A24U A30C C83A	≤ 0.026
U21G A87G	0.172
A24C G26U	0.038
A23G U63A	0.0418
A23G U63G	≤ 0.026
U21G A60G	0.0299
U21G A60C	0.0285
U21G A60U	0.96
U21G G73U	0.026
U21C C56U	0.174
A24G A30U U70G C72A	≤ 0.026
A23U A60G	0.0537
U22C A30U C83A	≤ 0.026
A23U G65C C72A	≤ 0.026
U21G G65A	0.0483
A24C G73C G84C	≤ 0.026
A24C G78U	0.0343
A24C G78A	0.112
A23G C34A	≤ 0.026

Variant	nonsense suppression
U21C C27U	0.154
A24U C75U C81U	≤ 0.026
A23G G67A C80A	≤ 0.026
A23U G86A	≤ 0.026
A23G A30U	0.0397
A24G U55C	0.0553
U22G G25U G66A A89G	≤ 0.026
A23C A24C A31C	≤ 0.026
U22G C34A G85A	≤ 0.026
A24C G26A A30U C80G C81G	≤ 0.026
U21G A54U C75U	1.23
U22G C68G	≤ 0.026
A23U U55C A60C G69U G85C	≤ 0.026
A24U G61A	0.124
A24U G61C	≤ 0.026
U22G U63A	0.939
U22G U63C	0.868
U22C U63C C68U	0.0629
U22C G61A C79U	0.197
A24G G61A U76C	0.0509
U22G A54U	1.12
A24C C29U	0.751
A24C A30U	0.11
U22G A24C	0.817

Variant	nonsense suppression
A23U A30U	0.0282
A24C G25U	≤ 0.026
A24C A89C	0.0925
U22G G78C	0.0318
U22G G78U	0.112
U22G G78A	0.173
U21C A30G	0.967
U21C G67A	0.0282
A24G C68A C82G G84U	≤ 0.026
A24G C29U	0.0384
U21G C72U C83G	≤ 0.026
A23C U58G C64G	≤ 0.026
U22C A24C	1.01
U22A A24C C68U	0.215
A23G G85U	0.0779
A24U A54U	0.208
U21G U70C	≤ 0.026
U22C A30C G32U C82G	≤ 0.026
U22G A30G	0.781
U22G A30U	0.184
U21G U22C C82U	0.199
U21G A89G	0.0399
U21G A54C	0.764
A24C C72U G84A	≤ 0.026

Variant	nonsense suppression
A24U A31G	0.229
U21C G78U	0.442
U21C G78C	0.211
U22A G61C	0.203
A23G G61C	0.113
U22C C34G G88A	≤ 0.026
A24C U55C	0.365
U21G G85A	1.08
U22C A33U	0.202
A23U G25U G69C	≤ 0.026
U21G G28C	0.211
U21G G28A	1.14
A23C C82G	≤ 0.026
A24C C68U	0.765
U21G U57G	≤ 0.026
U21C U22A	1.14
A24G U63G C80A G85C	≤ 0.026
A23G G78A	0.0355
A23G G78U	0.0956
A23C U57C	≤ 0.026
U21C U57C C80U G85A	≤ 0.026
A23G A33C G66A	≤ 0.026
U22C A24U C29U A30G	0.0731
A23C U76G	≤ 0.026

Variant	nonsense suppression
A23G C68U	0.182
U21C A24G	0.0906
U21C A24U	0.194
A24U A60G G65U G88C A89G	≤ 0.026
A23U G32U U63G C68A U70A A74C	≤ 0.026
U22G U55C U57A G65A	≤ 0.026
A24C C81U	0.2
A24U C82U	0.0571
A23U C34U U35G	≤ 0.026
U21G A31G	0.77
A24C G67U	0.0289
U22G C29U G32A	≤ 0.026
U22A A87G	0.501
A24C G88A	0.0453
U22G A54U G88U	≤ 0.026
A23C U76G G88A	≤ 0.026
U22G A31U	0.0872
U21G A30G	0.227
U21G A30U	≤ 0.026
U21C U63G	0.805
U21C U63A	1.12
U22C G78C	0.195
A23U G78U	0.0382
U22A C75U	1.15

Variant	nonsense suppression
U22C A54U	1.05
U22C A54C	1.2
A24U G85A	0.327
A24U G85C	≤ 0.026
U22A U76A	0.0747
U22A U76C	0.967
U22C A33G G59A	≤ 0.026
A24C A30U A54C U58G C75A	0.783
A24U A62C	≤ 0.026
A24U A62G	0.0414
A24U A62U	0.0332
U21G U55C	0.208
U22G A60C	0.175
U21G A30G A89G	≤ 0.026
A23G A60C	0.241
A23G A60G	0.0474
U21G G78U	0.034
U21G G66C	≤ 0.026
A24C A54C	0.198
A24C A54G	0.0609
A24C U58G G86U	≤ 0.026
A23U A62C	≤ 0.026
A24G A60G	0.0307
U22A G28U A54U U70G A87C	≤ 0.026

Variant	nonsense suppression
A24C U70A	≤ 0.026
A24G A87G	0.0583
A23U A31G A33G G67C	≤ 0.026
A24C A87U	0.0833
A24C A87G	0.479
U22C U76C	1.02
U21C C82U	1.15
U22G C29U	1.15
A23G G69C	≤ 0.026
U22G C75U	0.981
U22G C75A	0.927
A23U C80G	≤ 0.026
A23G G67U	≤ 0.026
A24C G85U	0.258
A24C A60G	0.258
A24C A60U	1.07
A24C A60C	0.0269
A24C G65A	0.0366
A24C G65U	0.0266
U21C C81U	1.14
A24C G69U	≤ 0.026
U21C A30G A31G U63C	≤ 0.026
A23G G59C	≤ 0.026
U22G G78U G85A	0.788

Variant	nonsense suppression
U22C U58G	≤ 0.026
U22G G73A	0.854
U22C U70C G73A	≤ 0.026
A23U G32C U57C C81A	≤ 0.026
U21G G69U	≤ 0.026
A24C G67C G84U	≤ 0.026
A24C C79U	0.209
U22A G65A	0.12
A24C A74C	0.0915
U22A G78A	0.283
U22C C56U	0.0509
U22C U63C	1.2
U21C G61A A62C	0.0269
U21G C83U	0.0839
A23G A24C	0.156
A23G C56A C64G A74C	≤ 0.026
A23U C75A	≤ 0.026
A24G G85A	0.189
U22G A54G G73A	≤ 0.026
A24C G32U	0.043
A23G C56G G65A U71G	≤ 0.026
A24G G59A	≤ 0.026
A24G G59C	≤ 0.026
U22A G25U	0.0283

Variant	nonsense suppression
U21C G32U U58C	≤ 0.026
A24G A54U	0.0262
U21C A54U U57C G59A A89G	≤ 0.026
U21G G67U U71A	≤ 0.026
A23G U55G	≤ 0.026
A23G U55C	0.0273
U21C A60U C68U	1.05
U22C A31G A74C	≤ 0.026
U21C A62G	0.0282
U21C A23C U71G G78A	≤ 0.026
A24C U57A	0.0454
U22G C82U	0.913
U22C G61U U63C	0.17
U22C C68U	1.16
U22A G86U	0.033
U21G A33U U57C U58A A89G	≤ 0.026
A23G G73A	0.0291
A23G G73C	≤ 0.026
U22A A33U A89C	≤ 0.026
U22A U55C	0.377
A24U A60G	0.0422
A24U A60U	0.0572
U21G C79A	≤ 0.026
A23G A24C C34U C72A A89U	≤ 0.026

Variant	nonsense suppression
A24U C80U	0.192
U21G A33G C34U G65C	≤ 0.026
A24C C34G C56U	≤ 0.026
A24C C64G	≤ 0.026
A23U A31G	≤ 0.026
A24U C29U	0.233
U22A G73A	0.325
A24U G85A A87G	0.215
A24C U63A	0.636
A24C U63C	0.205
A24C U63G	0.133
U22C G73A	0.848
A23G C56A U63G	≤ 0.026
A24U C29A C79U	≤ 0.026
U22G U55C G65C C80U	≤ 0.026
A24U A87G	0.147
U22C A87G	0.724
A23U U63A	0.207
A24G A31U C34U A74G	≤ 0.026
U21C G61A	0.881
A24C U58C	0.034
U22G G25U G66U	≤ 0.026
U21C G69C	≤ 0.026
A24C U71A G78C C80A A87U	≤ 0.026

Variant	nonsense suppression
A24C U71A G78C C80A A87G	≤ 0.026
U21C A31G	1
A24C C75U	1.18
A24C C75G	1.11
A23C A30G C81A A87G	≤ 0.026
A24G A31G	0.0322
U22C A60C G61A	0.176
A24C A60U U63A	0.112
U21C A54C U63G C82U	≤ 0.026
A24G C79G G86C	≤ 0.026
U22A A31G	1.05
U22C G59C	≤ 0.026
A24G C75U	0.185
A24G C75A	0.24
A23G G84U G86U	≤ 0.026
A23U G67A	≤ 0.026
A23C U35G	≤ 0.026
A23U C29G	≤ 0.026
A23U C29U	0.112
A24G U70G	≤ 0.026
U22C C29U G61A	0.386
A23U G28C	≤ 0.026
U22G G28U A62U G73U	≤ 0.026
U22A A23C	0.153

Variant	nonsense suppression
U21G	1.04
U21C	0.954
A23C G59C G61A	≤ 0.026
A23C G59C G61C	≤ 0.026
U21C U76C	1.06
U22A G28A	1.14
U22A C75A A89C	≤ 0.026
A23U C56G U70C	≤ 0.026
U21C G26U G67A C80G	≤ 0.026
U21G G61C	0.105
U21G G61U	0.554
U21G G61A	0.237
U21C G28U A31U A33G G78U C79A	≤ 0.026
U21G U71C	0.0265
A24C U76C	0.88
A23C G25A	≤ 0.026
A24C U71C	0.0704
A23C C34U G78U	≤ 0.026
A24U A33G	0.117
U22A A30U	0.177
U22A A30G	0.677
A23U G65A	≤ 0.026
